In brackets after ≈: the same amount, converted by molar mass.
Assays:
Aspergillus fumigatus = experiment: In vitro evaluation of minimum inhibitory concentration against Aspergillus fumigatus 33; format: functional
How it was run: (§1)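 Stocks are 800 μg/mL in 50% ethanol. Each plate gets 10 μL of inoculum at 10^5 cfu/mL. Incubation at 25 °C, 48 h for yeasts and 120 h for dermatophytes and molds. Organisms are ATCC strains or clinical isolates.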

Aspergillus niger = experiment: In vitro evaluation of minimum inhibitory concentration against Aspergillus niger 18; format: functional; settings: Aspergillus niger; read-out: MIC; how it was run: as §1
Pichia kudriavzevii = experiment: In vitro evaluation of minimum inhibitory concentration against Candida krusei 70; format: functional; settings: Pichia kudriavzevii; read-out: MIC; how it was run: as §1
Candida parapsilosis = experiment: In vitro evaluation of minimum inhibitory concentration against Candida parapsilosis 61; format: functional; how it was run: as §1
Candida tropicalis = experiment: In vitro evaluation of minimum inhibitory concentration against Candida tropicalis 2.11; format: functional; settings: Candida tropicalis; read-out: MIC; how it was run: as §1
Kluyveromyces marxianus [1] = experiment: In vivo Evaluation of minimum inhibitory concentration against Candida pseudotropicalis 13; format: functional; how it was run: as §1
Mus sp. [2] = experiment: In vivo evaluation of % survival rate after peroral administration on 3rd day at dose 0.5 mg/kg; format: functional; settings: route oral
Mus sp. [3] = experiment: In vivo evaluation of % survival rate after peroral administration on 3rd day at dose 1 mg/kg; format: functional; settings: Mus sp., po
Mus sp. [4] = experiment: In vivo evaluation of % survival rate after peroral administration on 5th day at dose 0.5 mg/kg; format: functional; settings: route oral
Mus sp. [5] = experiment: In vivo evaluation of % survival rate after peroral administration on 5th day at dose 1 mg/kg; format: functional; settings: route oral, 1 mg/kg
Mus musculus [6] = experiment: In vivo evaluation of % survival rate after peroral administration on 7th day at dose 0.5 mg/kg; format: functional; settings: route oral, 0.5 mg/kg
Mus sp. [7] = experiment: In vivo evaluation of % survival rate after peroral administration on 7th day at dose 1 mg/kg; format: functional; settings: route oral, 1 mg/kg
Mus sp. [8] = experiment: In vivo evaluation of % survival rate after peroral administration on 9th day at dose 0.5 mg/kg; format: functional; settings: route oral, 0.5 mg/kg
Mus sp. [9] = experiment: In vivo evaluation of % survival rate after peroral administration on 9th day at dose 1 mg/kg; format: functional; settings: route oral, 1 mg/kg
Microsporum canis = experiment: In vitro evaluation of minimum inhibitory concentration against Microsporum canis 47; format: functional; how it was run: as §1
Nannizzia gypsea = experiment: In vitro evaluation of minimum inhibitory concentration against Microsporum gypseum 22; format: functional; how it was run: as §1
Rattus norvegicus [10] = experiment: In vivo evaluation of antifungal activity against vaginal candidosis in rat at dose 0.1 mg/kg on 10th day; format: functional
How it was run: (§2)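 Groups of 10 female Wistar rats given estradiol 25 mg/kg sc on day -5, then vaginally inoculated with C. albicans on day 0. Infection is confirmed by culture of day-3 swabs. Compound is dosed orally once daily on days 3–5; controls get vehicle. Cure is scored by culture of vaginal swabs taken on days 10 and 15.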

Rattus norvegicus [11] = experiment: In vivo evaluation of antifungal activity against vaginal candidosis in rat at dose 0.1 mg/kg on 15th day; format: functional; how it was run: as §2
Rattus norvegicus [12] = experiment: In vivo evaluation of antifungal activity in against vaginal candidosis in rat at dose 0.25 mg/kg on 10th day; format: functional
How it was run: (§3)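 Groups of 10 female Wistar rats given estradiol 25 mg/kg sc on day -5, infected intravaginally with C. albicans by sterile swab on day 0; infection confirmed on day 3 by swab culture (TSB, then Sabouraud agar). Oral dosing once daily on days 3, 4, 5; vehicle controls. Vaginal swabs cultured on days 10 and 15; read-out % cured (culture-negative).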

Rattus norvegicus [13] = experiment: In vivo evaluation of antifungal activity in against vaginal candidosis in rat at dose 0.25 mg/kg on 15th day; format: functional; how it was run: as §3
Nakaseomyces glabratus = experiment: In vitro evaluation of minimum inhibitory concentration against Torulopsis glabrata 78; format: functional; how it was run: as §1
Trichophyton benhamiae = experiment: In vitro evaluation of minimum inhibitory concentration against Trichophyton mentagrophytes 23; format: functional, Arthroderma benhamiae; how it was run: as §1
Trichophyton rubrum = experiment: In vitro evaluation of minimum inhibitory concentration against Trichophyton rubrum 90; format: functional; how it was run: as §1
Rhodotorula mucilaginosa = experiment: In vitro evaluation of minimum inhibitory concentration against Rhodotorula rubra 16; format: functional; how it was run: as §1
Aspergillus flavus = experiment: In vitro evaluation of minimum inhibitory concentration against Aspergillus flavus 19; format: functional; settings: Aspergillus flavus; read-out: MIC; how it was run: as §1
Candida albicans [14] = experiment: In vivo evaluation of minimum inhibitory concentration against Candida albicans 406; format: functional
How it was run: (§4)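 Broth macrodilution MIC following NCCLS M27-P, in RPMI-1640 buffered with 0.165 M MOPS. Fluconazole was dissolved in water and other drugs in DMSO. C. parapsilosis ATCC 22019 served as the reference strain in every run. MIC was the lowest concentration giving turbidity at or below the 80% inhibition standard.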

Candida albicans [15] = experiment: In vivo evaluation of minimum inhibitory concentration against Candida albicans 60; format: functional; how it was run: as §4
Mus musculus [16] = experiment: In vivo evaluation of % survival rate after peroral administration on 3rd day at dose 5 mg/kg; format: functional; settings: route oral
Mus musculus [17] = experiment: In vivo evaluation of % survival rate after peroral administration on 5th day at dose 5 mg/kg; format: functional; settings: route oral
Mus musculus [18] = experiment: In vivo evaluation of % survival rate after peroral administration on 9th day at dose 5 mg/kg; format: functional; settings: route oral
Kluyveromyces marxianus [19] = experiment: In vitro evaluation of minimum inhibitory concentration against Candida pseudotropicalis 13; format: functional; how it was run: as §1
Mus musculus [20] = experiment: In vivo evaluation of % survival rate after peroral administration on 7th day at dose 5 mg/kg; format: functional; settings: route oral

Structure (SMILES): C[C@H]1N(C(=O)c2ccc(C(F)(F)F)cc2)CCO[C@@]1(Cn1cncn1)c1ccc(F)cc1F (stereo in doubt)
- MIC (Aspergillus fumigatus): 10 µg/mL (≈ 21.4 µM)
- MIC (Aspergillus niger): 40 µg/mL (≈ 85.8 µM)
- MIC (Pichia kudriavzevii): 80 µg/mL (≈ 172 µM)
- MIC (Candida parapsilosis): 2.5 µg/mL (≈ 5.36 µM)
- MIC (Candida tropicalis): > 80 µg/mL
- MIC (Kluyveromyces marxianus [1]): 40 µg/mL (≈ 85.8 µM)
- survival at 0.5 mg/kg (Mus sp. [2]): 100%
- survival at 1 mg/kg (Mus sp. [3]): 100%
- survival at 0.5 mg/kg (Mus sp. [4]): 100%
- Survival (Mus sp. [5]): 100%
- Survival (Mus musculus [6]): 100%
- Survival (Mus sp. [7]): 100%
- Survival (Mus sp. [8]): 100%
- Survival (Mus sp. [9]): 100%
- MIC (Microsporum canis): 10 µg/mL (≈ 21.4 µM)
- MIC (Nannizzia gypsea): 20 µg/mL (≈ 42.9 µM)
- Cure rate (Rattus norvegicus [10]): 10%
- Cure rate (Rattus norvegicus [11]): 20%
- Cure rate (Rattus norvegicus [12]): 40%
- Cure rate (Rattus norvegicus [13]): 60%
- MIC (Nakaseomyces glabratus): 40 µg/mL (≈ 85.8 µM)
- MIC (Trichophyton benhamiae): 10 µg/mL (≈ 21.4 µM)
- MIC (Trichophyton rubrum): 10 µg/mL (≈ 21.4 µM)
- MIC (Rhodotorula mucilaginosa): >80 µg/mL
- MIC (Aspergillus flavus): > 80 µg/mL

Structure (SMILES): C[C@H]1N(C(=O)c2ccc(C(F)(F)F)cc2)C[C@H](O)O[C@@]1(Cn1cncn1)c1ccc(F)cc1F (stereo in doubt; (+)-39a)
- MIC (Candida albicans [14]): >80 µg/mL
- MIC (Candida albicans [15]): >80 µg/mL
- MIC (Candida parapsilosis): >80 µg/mL
- survival at 5 mg/kg (Mus musculus [16]): 40%
- survival at 5 mg/kg (Mus musculus [17]): 0%
- survival at 5 mg/kg (Mus musculus [18]): 0%
- MIC (Kluyveromyces marxianus [19]): >80 µg/mL
- survival at 5 mg/kg (Mus musculus [20]): 0%

Source: ChEMBL document CHEMBL1128448, “Synthesis and antifungal activity of new azole derivatives containing an N-acylmorpholine ring” (1995)
